Measured values reported in ChEMBL document CHEMBL1153628, “HCV NS5B polymerase inhibitors 2: Synthesis and in vitro activity of (1,1-dioxo-2H-[1,2,4]benzothiadiazin-3-yl) azolo[1,5-a]pyridine and azolo[1,5-a]pyrimidine derivatives” (Bioorg Med Chem Lett, 2009).

Experiments:
[1] = Inhibition of HCV isolate HC-J4 NS5B deltaC21 polymerase; parameters: species or system Hepatitis C virus isolate HC-J4
Method in brief: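 Inhibitor was preincubated 5 min, then 250 nM 5′-biotin-rU₁₂ primer, poly-rA template, UTP and ³H-UTP were added (5% DMSO). After 2 h, SPA beads/EDTA stop, then CsCl for 1 h, then scintillation count. IC50 by 4-parameter logistic fit.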

Hepatitis C virus = experiment: Antiviral activity against HCV 1b infected in human Huh7 cells after 46-50 hrs by luc/neo ET replicon assay; conditions: genotype 1b, Huh-7, 46-50 h
[2] = Cytotoxicity against human HuH7 cells; format: cell-based, Huh-7
Method in brief: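 Huh-7 cells stably carrying luc/neo ET replicon, grown in DMEM with 10% fetal calf serum, seeded at 5 × 10³ cells/well. DMSO serial dilutions were added ~24 h after plating (final DMSO 1%), with exposure for 46–50 h. Luminescence vs log concentration was fitted to a 4-parameter logistic to give EC50 and CC50.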

IC50 [1]	EC50 (Hepatitis C virus)	SMILES	CC50 [2]
< 5 nM	150 nM	CC(C)CC[C@@]1(C)C(=O)C(C2=NS(=O)(=O)c3cc(NS(C)(=O)=O)ccc3N2)=C(O)c2cccn21	19500 nM
150 nM	4900 nM	CC(C)CC[C@]1(C)C(=O)C(C2=NS(=O)(=O)c3cc(NS(C)(=O)=O)ccc3N2)=C(O)c2cccn21	170000 nM
< 5 nM	1100 nM	CC(C)CCC1(C)C(=O)C(C2=NS(=O)(=O)c3cc(NS(C)(=O)=O)ccc3N2)=C(O)c2ccnn21 (centres undefined)	> 100000 nM
< 5 nM	4000 nM	CS(=O)(=O)Nc1ccc2c(c1)S(=O)(=O)N=C(c1c(O)n3nccc3n(Cc3ccccc3)c1=O)N2	> 100000 nM
< 5 nM	550 nM	CC(C)CCn1c(=O)c(C2=NS(=O)(=O)c3cc(NS(C)(=O)=O)ccc3N2)c(O)n2nccc12	> 100000 nM
< 5 nM	1700 nM	Cc1cc2n(CCC(C)C)c(=O)c(C3=NS(=O)(=O)c4cc(NS(C)(=O)=O)ccc4N3)c(O)n2n1	> 100000 nM
< 5 nM	550 nM	CC(C)CCn1c(=O)c(C2=NS(=O)(=O)c3cc(NS(C)(=O)=O)ccc3N2)c(O)n2ccnc12	> 1000 nM
< 5 nM	6600 nM	CC(C)CCC1(C)C(=O)C(C2=NS(=O)(=O)c3cc(NS(C)(=O)=O)ccc3N2)=C(O)c2cncn21 (centres undefined)	> 100000 nM
< 5 nM	230 nM	CC(C)CCC1(C)C(=O)C(C2=NS(=O)(=O)c3cc(NS(C)(=O)=O)ccc3N2)=C(O)c2cccn21 (centres undefined)	> 100000 nM
< 5 nM	12000 nM	CS(=O)(=O)Nc1ccc2c(c1)S(=O)(=O)N=C(c1c(O)n3nccc3n(Cc3ccc(F)cc3)c1=O)N2	> 100000 nM
18 nM	> 100000 nM	CS(=O)(=O)Nc1ccc2c(c1)S(=O)(=O)N=C(c1c(O)n3nccc3n(CCc3ccc(F)cc3)c1=O)N2	> 100000 nM
< 5 nM	6700 nM	CC(C)CCn1c(=O)c(C2=NS(=O)(=O)c3cc(NS(C)(=O)=O)ccc3N2)c(O)n2ncnc12	> 100000 nM
9 nM	> 20000 nM	CC(C)CCn1c(=O)c(C2=NS(=O)(=O)c3cc(NS(C)(=O)=O)ccc3N2)c(O)n2nc(C3CC3)cc12	> 100000 nM
